Data published in ChEMBL document CHEMBL1149711, “Novel indanyl-substituted imidazo[1,2-a]pyridines as potent reversible inhibitors of the gastric H+/K+-ATPase” (Bioorg Med Chem Lett, 2007).

Columns and labels:
[1] = Inhibition of H+/K+ ATPase in hog gastric mucosa by competitive binding assay; format: tissue-based, Sus scrofa
Outline: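 Competitive binding assay using H+/K+-ATPase prepared from hog gastric mucosa; activity reported as −log IC50.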

[2] = Dissociation constant, pKa of the compound; format: physicochemical
Outline: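 Potentiometric co-solvent titration in 0.15 mol/L KCl over pH 2.0–11.0 at 25 °C. Methanol co-solvent at varying proportions; 0.5 mol/L KOH and HCl as titrants. Aqueous pKa obtained by linear extrapolation to 0% co-solvent (Yasuda–Shedlovsky plot).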

[3] = Lipophilicity, log P of the compound; format: physicochemical; settings: octanol/water
[4] = Lipophilicity, log D at pH 7.4; format: physicochemical; settings: buffer

SMILES: CCc1cccc(C)c1CNc1cc(C(N)=O)cn2c(C)c(C)nc12
- Log IC50 [1]: -6.2
- pKa [2]: 6.1
- logP [3]: 4.95
- logD [4]: 4.93

SMILES: Cc1nc2c(O[C@H]3c4ccccc4C[C@@H]3O)cc(C(=O)N(C)C)cn2c1C
- Log IC50 [1]: -5.7
- pKa [2]: 6.21
- logP [3]: 2.2
- logD [4]: 2.16

SMILES: COCCNC(=O)c1cc(N[C@H]2c3ccccc3C[C@@H]2O)c2nc(C)c(C)n2c1
- Log IC50 [1]: -4.7
- pKa [2]: 6.01
- logP [3]: 3.43
- logD [4]: 3.41

SMILES: Cc1nc2c(N[C@H]3c4ccccc4C[C@@H]3O)cc(C(N)=O)cn2c1C
- Log IC50 [1]: -4.8
- pKa [2]: 5.97
- logP [3]: 3.11
- logD [4]: 3.09

SMILES: CNC(=O)c1cc(N[C@H]2c3ccccc3C[C@@H]2O)c2nc(C)c(C)n2c1
- Log IC50 [1]: -5.4
- pKa [2]: 5.97
- logP [3]: 3.4
- logD [4]: 3.39

SMILES: Cc1cccc2c1[C@H](Oc1cc(C(=O)N(C)C)cn3c(C)c(C)nc13)[C@@H](O)C2
- Log IC50 [1]: -6.9
- pKa [2]: 6.22
- logP [3]: 2.59
- logD [4]: 2.56

SMILES: COc1cccc2c1[C@H](Oc1cc(C(=O)N(C)C)cn3c(C)c(C)nc13)[C@@H](O)C2
- Log IC50 [1]: -5.7
- pKa [2]: 6.27
- logP [3]: 2.3
- logD [4]: 2.27

SMILES: Cc1nc2c(N[C@H]3c4ccccc4C[C@@H]3O)cc(C(=O)N(C)C)cn2c1C
- Log IC50 [1]: -6.3
- pKa [2]: 6.24
- logP [3]: 2.85
- logD [4]: 2.82
